What all share (assay type): functional, cell-based
Assay [1] addresses P2Y purinoceptor 1 (Rattus norvegicus, UniProt P49651). In words: Activity against rat P2Y1-GFP transfected in HEK293 cells by intracellular calcium increase. In a few lines:
(§1)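 HEK 293 cells stably expressing rat P2Y1-GFP or P2Y2-GFP (C-terminal GFP), transfected with DOTAP and selected with 1 mg/mL G418. Grown in DMEM/Ham's F12 with 10% FCS on PLL coverslips and measured after 3 days. Loaded with 2 µM Fura-2/AM for 30 min, then superfused with NaHBS at 37 °C with agonist for 1 min. Single-cell 340/380 nm ratio; mean ± SD, ≥50 cells.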

The next assay has as its target P2Y purinoceptor 2 (Rattus norvegicus, UniProt P41232). As to the kind of experiment: Activity against rat P2Y2-GFP transfected in HEK293 cells by intracellular calcium increase. In a few lines: as §1
On the technique in general: Calcium flux is commonly read through the fluorescence of an indicator in the cells.

The target in assay [2] is P2Y purinoceptor 1 (Homo sapiens, UniProt P47900). In words: Activity against human P2Y1-GFP expressed in 1321N1 cells by intracellular calcium increase. Summed up:
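hP2Y1-GFP (C-terminal tag) stably transfected into 1321N1 cells, which lack endogenous P2Y receptors; selected with 1 mg/mL G418. Cells grown in DMEM with 5% FCS under 10% CO2 at 37 °C on PLL-coated coverslips. Loaded with 2 µM Fura-2/AM for 30 min in NaHBS pH 7.4, then superfused at 37 °C with agonist for 1 min. Read-out is single-cell 340/380 nm fluorescence ratio; mean ± SD from ≥50 cells.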

Structures are written as SMILES.

The EC50 is the concentration giving half of the maximal effect.

Sequence of P2Y purinoceptor 2 (P41232 whole entry): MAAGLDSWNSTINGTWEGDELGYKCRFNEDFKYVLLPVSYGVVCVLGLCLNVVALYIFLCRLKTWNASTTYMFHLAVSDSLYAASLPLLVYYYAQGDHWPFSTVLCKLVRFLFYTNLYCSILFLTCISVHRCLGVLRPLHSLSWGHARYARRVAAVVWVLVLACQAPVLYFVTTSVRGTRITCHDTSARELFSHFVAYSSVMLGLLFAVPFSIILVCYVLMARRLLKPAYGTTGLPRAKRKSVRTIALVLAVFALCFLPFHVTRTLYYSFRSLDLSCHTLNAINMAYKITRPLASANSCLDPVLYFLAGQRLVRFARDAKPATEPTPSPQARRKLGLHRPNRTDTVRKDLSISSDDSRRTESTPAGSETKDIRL
Sequence of P2Y purinoceptor 1 (Rattus norvegicus, UniProt P49651) (P49651 whole entry, the tested form may be a part): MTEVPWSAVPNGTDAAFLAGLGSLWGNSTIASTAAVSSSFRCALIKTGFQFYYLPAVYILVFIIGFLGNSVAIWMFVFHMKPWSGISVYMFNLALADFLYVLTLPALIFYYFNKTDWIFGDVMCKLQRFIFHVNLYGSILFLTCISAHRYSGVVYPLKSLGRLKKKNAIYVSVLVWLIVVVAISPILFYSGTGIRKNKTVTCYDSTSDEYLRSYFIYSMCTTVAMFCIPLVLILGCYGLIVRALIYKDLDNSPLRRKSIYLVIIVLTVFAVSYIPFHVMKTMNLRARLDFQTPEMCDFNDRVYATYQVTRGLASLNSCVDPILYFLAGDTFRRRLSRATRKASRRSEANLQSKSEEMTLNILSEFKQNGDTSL
Sequence of P2Y purinoceptor 1 (Homo sapiens, UniProt P47900) (P47900 whole entry, the tested form may be a part): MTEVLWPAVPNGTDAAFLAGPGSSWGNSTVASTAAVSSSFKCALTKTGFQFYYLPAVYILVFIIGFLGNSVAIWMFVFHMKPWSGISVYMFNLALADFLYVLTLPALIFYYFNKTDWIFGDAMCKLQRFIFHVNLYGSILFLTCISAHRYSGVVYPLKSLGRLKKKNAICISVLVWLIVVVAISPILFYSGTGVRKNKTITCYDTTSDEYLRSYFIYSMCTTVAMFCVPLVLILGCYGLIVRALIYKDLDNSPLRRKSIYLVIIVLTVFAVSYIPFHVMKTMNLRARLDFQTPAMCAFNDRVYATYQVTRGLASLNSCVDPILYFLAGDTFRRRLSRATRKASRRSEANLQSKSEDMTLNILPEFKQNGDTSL

With `BP(=O)(OP(=O)(O)OC[C@H]1O[C@@H](n2cnc3c(N)ncnc32)[C@H](O)[C@@H]1O)OP(=O)(O)OC[C@H]1O[C@@H](n2cnc3c(N)ncnc32)[C@H](O)[C@@H]1O.CCCCN(CCCC)CCCC.CCCCN(CCCC)CCCC.CCCCN(CCCC)CCCC`, on P2Y purinoceptor 1 [1], the EC50 came out at 900 nM.
Turning to `BP(=O)(OP(=O)(O)OC[C@H]1O[C@@H](n2ccc(=O)[nH]c2=O)[C@H](O)[C@@H]1O)OP(=O)(O)OC[C@H]1O[C@@H](n2ccc(=O)[nH]c2=O)[C@H](O)[C@@H]1O.CCCCN(CCCC)CCCC.CCCCN(CCCC)CCCC.CCCCN(CCCC)CCCC`, the half-maximal effective concentration (EC50) result at P2Y purinoceptor 2 (hek293) is “Not Active”; on P2Y purinoceptor 1 [2] it was 800 nM.
As for `BP(=O)(OP(=O)(O)OP(=O)(O)OC[C@H]1O[C@@H](n2cnc3c(N)ncnc32)[C@H](O)[C@@H]1O)OP(=O)(O)OP(=O)(O)OC[C@H]1O[C@@H](n2cnc3c(N)ncnc32)[C@H](O)[C@@H]1O.CCCCN(CCCC)CCCC.CCCCN(CCCC)CCCC.CCCCN(CCCC)CCCC.CCCCN(CCCC)CCCC.CCCCN(CCCC)CCCC`, on P2Y purinoceptor 1 [1], the EC50 stood at 63 nM.
In the case of `BP(=O)(OP(=O)(O)OP(=O)(O)OC[C@H]1O[C@@H](n2ccc(=O)[nH]c2=O)[C@H](O)[C@@H]1O)OP(=O)(O)OP(=O)(O)OC[C@H]1O[C@@H](n2ccc(=O)[nH]c2=O)[C@H](O)[C@@H]1O.CCCCN(CCCC)CCCC.CCCCN(CCCC)CCCC.CCCCN(CCCC)CCCC.CCCCN(CCCC)CCCC.CCCCN(CCCC)CCCC`, the EC50 at P2Y purinoceptor 2 (read-out: EC50) is > 7000 nM; at P2Y purinoceptor 1 [2] it was 800 nM.
Take `Nc1ncnc2c1ncn2[C@@H]1O[C@H](COP(=O)(O)OP(=O)(O)OP(=O)(O)OC[C@H]2O[C@@H](n3cnc4c(N)ncnc43)[C@H](O)[C@@H]2O)[C@@H](O)[C@H]1O`: the EC50 at P2Y purinoceptor 1 [1] was 60 nM.
With `CSc1nc(N)c2ncn([C@@H]3O[C@H](COP(=O)(O)OP(=O)(O)O)[C@@H](O)[C@H]3O)c2n1`, the EC50 at P2Y purinoceptor 1 [1] was 100 nM.
As for `Nc1ncnc2c1ncn2[C@@H]1O[C@H](COP(=O)(O)OP(=O)(O)OP(=O)(O)OP(=O)(O)OP(=O)(O)OC[C@H]2O[C@@H](n3cnc4c(N)ncnc43)[C@H](O)[C@@H]2O)[C@@H](O)[C@H]1O`, the EC50 at P2Y purinoceptor 1 [1] was ≥ 5000 nM.
`O=c1ccn([C@@H]2O[C@H](COP(=O)(O)OP(=O)(O)OP(=O)(O)O)[C@@H](O)[C@H]2O)c(=O)[nH]1` [URIDINE TRIPHOSPHATE]: at P2Y purinoceptor 2 (read-out: EC50), the EC50 turned out to be 130 nM.
